Laboratory results published in ChEMBL document CHEMBL1151705, “Novel azalides derived from 16-membered macrolides. Part II: Isolation of the linear 9-formylcarboxylic acid and its sequential macrocyclization with an amino alcohol or an azidoamine” (2008).
Values after ≈ are worked out from the molar mass of the structure shown.

Legend:
[1] = tested on: Streptococcus pneumoniae; experiment: Antimicrobial activity against Streptococcus pneumoniae 8 expressing inducible ermB after 20 hrs by agar dilution method; type: functional
How it was run: (§1)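 Streptococci, H. influenzae and M. catarrhalis were precultured on blood agar plates. Suspensions of about 10⁶ CFU/ml were inoculated onto sensitivity disk agar supplemented with 5% horse blood and incubated at 37 °C for 20 h. MIC was read as the lowest drug concentration with no visible growth.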

[2] = tested on: Streptococcus pyogenes; experiment: Antimicrobial activity against Streptococcus pyogenes 3 expressing mefA after 20 hrs by agar dilution method; type: functional; how it was run: as §1
[3] = tested on: Staphylococcus aureus; experiment: Antimicrobial activity against drug-susceptible Staphylococcus aureus 209P JC-1 after 20 hrs by agar dilution method; type: functional
How it was run: (§2)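 Agar dilution MIC. S. aureus seed culture was grown in sensitivity test broth. Cell suspension (about 10⁶ CFU/ml) was inoculated onto sensitivity disk agar with 5% horse blood and incubated at 37 °C for 20 h. MIC was the lowest drug concentration that prevented visible growth.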

[4] = tested on: Streptococcus pneumoniae; experiment: Antimicrobial activity against Streptococcus pneumoniae 6 constitutively expressing ermB after 20 hrs by agar dilution method; type: functional; how it was run: as §1
[5] = tested on: Staphylococcus aureus; experiment: Antimicrobial activity against Staphylococcus aureus 5 expressing inducible ermB after 20 hrs by agar dilution method; type: functional; how it was run: as §2
[6] = tested on: Haemophilus influenzae; experiment: Antimicrobial activity against drug-susceptible Haemophilus influenzae 4 after 20 hrs by agar dilution method; type: functional; how it was run: as §1
[7] = tested on: Streptococcus pyogenes; experiment: Antimicrobial activity against Streptococcus pyogenes 2 constitutively expressing ermB after 20 hrs by agar dilution method; type: functional; how it was run: as §1
[8] = tested on: Haemophilus influenzae; experiment: Antimicrobial activity against drug-susceptible Haemophilus influenzae 3 after 20 hrs by agar dilution method; type: functional; how it was run: as §1
[9] = tested on: Staphylococcus aureus; experiment: Antimicrobial activity against drug-susceptible Staphylococcus aureus 3 after 20 hrs by agar dilution method; type: functional; how it was run: as §2
[10] = tested on: Streptococcus pneumoniae; experiment: Antimicrobial activity against drug-susceptible Streptococcus pneumoniae 3 after 20 hrs by agar dilution method; type: functional; how it was run: as §1
[11] = tested on: Streptococcus pneumoniae; experiment: Antimicrobial activity against Streptococcus pneumoniae 4 constitutively expressing ermB after 20 hrs by agar dilution method; type: functional; how it was run: as §1
[12] = tested on: Haemophilus influenzae; experiment: Antimicrobial activity against drug-susceptible Haemophilus influenzae 1 after 20 hrs by agar dilution method; type: functional; how it was run: as §1
[13] = tested on: Streptococcus pneumoniae; experiment: Antimicrobial activity against Streptococcus pneumoniae 9 expressing mefA after 20 hrs by agar dilution method; type: functional; how it was run: as §1
[14] = tested on: Streptococcus pneumoniae; experiment: Antimicrobial activity against drug-susceptible Streptococcus pneumoniae DP1 Type1 after 20 hrs by agar dilution method; type: functional; how it was run: as §1
[15] = tested on: Streptococcus pneumoniae; experiment: Antimicrobial activity against Streptococcus pneumoniae 10 expressing mefA after 20 hrs by agar dilution method; type: functional; how it was run: as §1
[16] = tested on: Staphylococcus aureus; experiment: Antimicrobial activity against Staphylococcus aureus 6 expressing inducible ermC after 20 hrs by agar dilution method
[17] = tested on: Haemophilus influenzae; experiment: Antimicrobial activity against drug-susceptible Haemophilus influenzae 2 after 20 hrs by agar dilution method; type: functional; how it was run: as §1
[18] = tested on: Moraxella catarrhalis; experiment: Antimicrobial activity against drug-susceptible Moraxella catarrhalis 2 after 20 hrs by agar dilution method; type: functional; how it was run: as §1
[19] = tested on: Streptococcus pyogenes; experiment: Antimicrobial activity against drug-susceptible Streptococcus pyogenes 1 after 20 hrs by agar dilution method; type: functional; how it was run: as §1
[20] = tested on: Staphylococcus aureus; experiment: Antimicrobial activity against Staphylococcus aureus 4 constitutively expressing ermA after 20 hrs by agar dilution method; type: functional; how it was run: as §2
[21] = tested on: Moraxella catarrhalis; experiment: Antimicrobial activity against drug-susceptible Moraxella catarrhalis 1 after 20 hrs by agar dilution method; type: functional; how it was run: as §1
[22] = tested on: Streptococcus pneumoniae; experiment: Antimicrobial activity against Streptococcus pneumoniae 7 expressing inducible ermB after 20 hrs by agar dilution method; type: functional; how it was run: as §1
[23] = tested on: Staphylococcus aureus; experiment: Antimicrobial activity against drug-susceptible Staphylococcus aureus 2 after 20 hrs by agar dilution method; type: functional; how it was run: as §2
[24] = tested on: Streptococcus pneumoniae; experiment: Antimicrobial activity against drug-susceptible Streptococcus pneumoniae 2 after 20 hrs by agar dilution method; type: functional; how it was run: as §1
[25] = tested on: Streptococcus pneumoniae; experiment: Antimicrobial activity against Streptococcus pneumoniae 5 constitutively expressing ermB/mefA after 20 hrs by agar dilution method; type: functional; how it was run: as §1
[26] = Streptococcus pyogenes, 20 h, read-out: MIC
[27] = Streptococcus pneumoniae, 20 h, read-out: MIC
[28] = Haemophilus influenzae, 20 h, read-out: MIC

CCOC(=O)[C@H]1[C@H](C)O[C@@H](O[C@H]2[C@H](N(C)C)[C@@H](O)[C@H](O[C@H]3[C@@H](CC=O)C[C@@H](C)[C@@H](O)CN(C)CCC(/C=C/Cc4ccnc5ccccc45)NC(=O)C[C@@H](OC(=O)CC)[C@@H]3OC)O[C@@H]2C)C[C@@]1(C)O (mixture of isomers)
MIC [1]: 8 µg/mL
MIC [2, 26]: 1 µg/mL
MIC [3]: 0.5 µg/mL
MIC [4, 27]: > 128 µg/mL
MIC [5]: 0.5 µg/mL
MIC [6, 28]: 8 µg/mL
MIC [7]: > 128 µg/mL
MIC [8, 28]: 8 µg/mL
MIC ([9]; Staphylococcus aureus, 20 h, read-out: MIC): 0.5 µg/mL
MIC [10]: 0.06 µg/mL
MIC [11, 27]: > 128 µg/mL
MIC [12, 28]: 32 µg/mL
MIC [13, 27]: 0.13 µg/mL
MIC [14]: 0.03 µg/mL
MIC [15, 27]: 0.13 µg/mL
MIC [16]: 0.5 µg/mL
MIC [17, 28]: 1 µg/mL
MIC ([18]; Moraxella catarrhalis, 20 h, read-out: MIC): 2 µg/mL
MIC [19, 26]: 0.25 µg/mL
MIC [20]: > 128 µg/mL
MIC [21]: 1 µg/mL
MIC [22]: 8 µg/mL
MIC [23]: 1 µg/mL
MIC [24, 27]: 0.13 µg/mL
MIC [25, 27]: > 128 µg/mL

CCOC(=O)[C@H]1[C@H](C)O[C@@H](O[C@H]2[C@H](N(C)C)[C@@H](O)[C@H](O[C@H]3[C@@H](CC=O)C[C@@H](C)[C@@H](O)CN(C)CCC(C/C=C/c4ccnc5ccccc45)NC(=O)C[C@@H](OC(=O)CC)[C@@H]3OC)O[C@@H]2C)C[C@@]1(C)O (single isomer, unassigned)
MIC [1, 27]: > 128 µg/mL
MIC [2, 26]: 2 µg/mL (≈ 2.06 µM)
MIC [3]: 1 µg/mL (≈ 1.03 µM)
MIC [4, 27]: > 128 µg/mL
MIC [5]: 0.5 µg/mL (≈ 0.515 µM)
MIC [6, 28]: 32 µg/mL (≈ 32.9 µM)
MIC [7]: > 128 µg/mL
MIC [8, 28]: 16 µg/mL (≈ 16.5 µM)
MIC [9]: 0.5 µg/mL (≈ 0.515 µM)
MIC [10, 27]: 0.25 µg/mL (≈ 0.257 µM)
MIC [11, 27]: > 128 µg/mL
MIC [12, 28]: 64 µg/mL (≈ 65.9 µM)
MIC [13, 27]: 0.25 µg/mL (≈ 0.257 µM)
MIC [14, 27]: 0.13 µg/mL (≈ 0.134 µM)
MIC [15, 27]: 0.25 µg/mL (≈ 0.257 µM)
MIC [16]: 1 µg/mL (≈ 1.03 µM)
MIC [17, 28]: 2 µg/mL (≈ 2.06 µM)
MIC [18]: 1 µg/mL (≈ 1.03 µM)
MIC [19, 26]: 0.5 µg/mL (≈ 0.515 µM)
MIC [20]: > 128 µg/mL
MIC [21]: 2 µg/mL (≈ 2.06 µM)
MIC [22, 27]: > 128 µg/mL
MIC [23]: 2 µg/mL (≈ 2.06 µM)
MIC [24, 27]: 0.13 µg/mL (≈ 0.134 µM)
MIC [25, 27]: > 128 µg/mL

CCOC(=O)[C@H]1[C@H](C)O[C@@H](O[C@H]2[C@H](N(C)C)[C@@H](O)[C@H](O[C@H]3[C@@H](CC=O)C[C@@H](C)[C@@H](O)CN(C)CC(/C=C/Cc4cnc5ccccc5c4)CCOC(=O)C[C@@H](OC(=O)CC)[C@@H]3OC)O[C@@H]2C)C[C@@]1(C)O (stereo in doubt; form 2)
MIC [1]: 128 µg/mL (≈ 130 µM)
MIC [2]: 0.5 µg/mL (≈ 0.507 µM)
MIC [3]: 0.25 µg/mL (≈ 0.253 µM)
MIC [4]: >128 µg/mL
MIC [5]: 0.25 µg/mL (≈ 0.253 µM)
MIC [6]: 16 µg/mL (≈ 16.2 µM)
MIC [8]: 16 µg/mL (≈ 16.2 µM)
MIC [9]: 0.25 µg/mL (≈ 0.253 µM)
MIC [10]: 0.03 µg/mL (≈ 0.0304 µM)
MIC [11]: >128 µg/mL
MIC [12]: 64 µg/mL (≈ 64.9 µM)
MIC [13]: 0.06 µg/mL (≈ 0.0608 µM)
MIC [14]: 0.015 µg/mL (≈ 0.0152 µM)
MIC [15]: 0.06 µg/mL (≈ 0.0608 µM)
MIC [16]: 0.5 µg/mL (≈ 0.507 µM)
MIC [17]: 4 µg/mL (≈ 4.06 µM)
MIC [18]: 2 µg/mL (≈ 2.03 µM)
MIC [19]: 0.13 µg/mL (≈ 0.132 µM)
MIC [21]: 2 µg/mL (≈ 2.03 µM)
MIC [22]: 128 µg/mL (≈ 130 µM)
MIC [23]: 0.5 µg/mL (≈ 0.507 µM)
MIC [24]: 0.06 µg/mL (≈ 0.0608 µM)
MIC [25]: >128 µg/mL

CCOC(=O)[C@H]1[C@H](C)O[C@@H](O[C@H]2[C@H](N(C)C)[C@@H](O)[C@H](O[C@H]3[C@@H](CC=O)C[C@@H](C)[C@@H](O)CN(C)CCC(CCCc4ccnc5ccccc45)NC(=O)C[C@@H](OC(=O)CC)[C@@H]3OC)O[C@@H]2C)C[C@@]1(C)O (stereo in doubt; form 2)
MIC [1]: 64 µg/mL (≈ 65.8 µM)
MIC [2]: 2 µg/mL (≈ 2.06 µM)
MIC [3]: 4 µg/mL (≈ 4.11 µM)
MIC [5]: 4 µg/mL (≈ 4.11 µM)
MIC [6]: 8 µg/mL (≈ 8.22 µM)
MIC [8]: 16 µg/mL (≈ 16.4 µM)
MIC [9]: 2 µg/mL (≈ 2.06 µM)
MIC [10]: 0.25 µg/mL (≈ 0.257 µM)
MIC [12]: 64 µg/mL (≈ 65.8 µM)
MIC [13]: 0.25 µg/mL (≈ 0.257 µM)
MIC [14]: 0.13 µg/mL (≈ 0.134 µM)
MIC [15]: 0.25 µg/mL (≈ 0.257 µM)
MIC [16]: 4 µg/mL (≈ 4.11 µM)
MIC [17]: 2 µg/mL (≈ 2.06 µM)
MIC [18]: 8 µg/mL (≈ 8.22 µM)
MIC [19]: 0.5 µg/mL (≈ 0.514 µM)
MIC [21]: 8 µg/mL (≈ 8.22 µM)
MIC [22]: 64 µg/mL (≈ 65.8 µM)
MIC [23]: 8 µg/mL (≈ 8.22 µM)
MIC [24]: 0.25 µg/mL (≈ 0.257 µM)
